Experiment [1] concerns the target Aldo-keto reductase family 1 member B1 (Rattus norvegicus, UniProt P07943). Nature of the experiment: In vitro inhibition of Aldose reductase (AR) from rat lens (RL). The gist of the method:
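Unfractionated rat lens supernatant (50–100 μg protein) run in the reverse direction: 50 mmol/L potassium phosphate pH 7.5, 12 mmol/L benzyl alcohol, 12 μmol/L oxidized 3-acetylpyridine adenine dinucleotide phosphate, room temperature. Reduced analogue formation followed fluorometrically at 365/480 nm. Same enzyme activity used for all inhibitors. IC50 from linear regression over the linear part of the dose–response curve.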

For experiment [2], the target named is Aldo-keto reductase family 1 member B1 (Rattus norvegicus) (UniProt P07943). The experiment can be described thus: Selectivity as ratio of IC50 for rat lens and kidney […].
The target of experiment [3] is Aldo-keto reductase family 1 member A1 (Rattus norvegicus, UniProt P51635). The experiment can be described thus: In vitro inhibitory activity against L-Hexonate Dehydrogenase (L-HDH) from rat kidney (RK).
Aldo-keto reductase family 1 member A1, sequence (P51635 whole entry, looked up): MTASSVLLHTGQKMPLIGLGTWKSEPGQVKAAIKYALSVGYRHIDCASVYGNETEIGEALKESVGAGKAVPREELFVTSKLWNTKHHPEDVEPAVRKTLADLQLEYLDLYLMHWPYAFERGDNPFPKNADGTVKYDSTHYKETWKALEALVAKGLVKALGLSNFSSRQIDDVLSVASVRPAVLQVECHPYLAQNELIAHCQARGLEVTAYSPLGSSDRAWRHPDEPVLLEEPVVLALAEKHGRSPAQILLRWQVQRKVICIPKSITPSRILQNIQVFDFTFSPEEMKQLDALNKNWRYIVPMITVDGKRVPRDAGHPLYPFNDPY

`O=C1NS(=O)(=O)CC12c1cc(F)ccc1-c1ccc(F)cc12`: the IC50 in experiment [1] is 6150 µM; in experiment [3] it was 3.75 µM. Moreover, the Selectivity quotient in experiment [2] is 1640.

With `O=C1NS(=O)(=O)CC12c1ccccc1-c1ccccc12`, the IC50 was more than 10000 µM in experiment [1] and 4.5 µM in experiment [3]. The Selectivity quotient in experiment [2] is more than 2000.

Turning to `O=C1CC2(c3ccccc3-c3ccc(Cl)cc32)S(=O)(=O)N1` (centres undefined), the IC50 in experiment [1] is 0.233 µM; in experiment [3], 0.105 µM. Further, the Selectivity quotient in experiment [2] is 2.22.

On to `O=C1CC2(c3cc(F)ccc3-c3ccc(F)cc32)S(=O)(=O)N1`, for which the concentration for half-maximal inhibition (IC50) is 0.018 µM in experiment [1] and 0.027 µM in experiment [3]. For the same compound, in experiment [2], the Selectivity quotient came out at 0.68.

Consider `COc1ccc2c(C(=S)N(C)CC(=O)O)cccc2c1C(F)(F)F` [TOLRESTAT], for which the half-inhibitory concentration (IC50) in experiment [1] came out at 0.002 µM.

For `O=C1NS(=O)(=O)CC12c1ccccc1-c1ccc(F)cc12` (centres undefined), the values for the IC50 in experiment [1] and in experiment [3] were more than 10000 µM and 2.1 µM, respectively. In addition, the Selectivity quotient in experiment [2] was more than 5000.

As for `O=C1CC2(c3ccccc3-c3ccccc32)S(=O)(=O)N1`, the results for the IC50 in experiment [1] and in experiment [3] were 1.9 µM and 1.75 µM, respectively. Further, the Selectivity quotient in experiment [2] came to 1.09.

`O=C1NC(=O)C2(N1)c1cc(F)ccc1-c1ccc(F)cc12`: the IC50 in experiment [1] was found to be 0.009 µM; in experiment [3], 0.005 µM. For the same compound, the Selectivity quotient in experiment [2] is 1.8.

Consider `O=C1CC2(c3ccccc3-c3ccc(F)cc32)S(=O)(=O)N1` (centres undefined), for which the IC50 in experiment [1] came to 0.169 µM; in experiment [3], 0.151 µM. Further, in experiment [2], the Selectivity quotient came to 1.12.

Consider `O=C1NS(=O)(=O)CC12c1ccccc1-c1ccc(Cl)cc12` (centres undefined), for which the values for the IC50 in experiment [1] and in experiment [3] were 2370 µM and 3.51 µM, respectively. The Selectivity quotient in experiment [2] turned out to be 675.

With `O=C1CC2(C(=O)N1)c1cc(F)ccc1-c1ccc(F)cc12`, the 50% inhibitory concentration (IC50) amounted to 0.005 µM in experiment [1] and 0.009 µM in experiment [3]. In experiment [2], the Selectivity quotient was 0.56.

With `O=C(O)Cc1nn(Cc2ccc(Br)cc2F)c(=O)c2ccccc12` [PONALRESTAT], the IC50 in experiment [1] turned out to be 0.02 µM; in experiment [3], 2.4 µM. The Selectivity quotient in experiment [2] turned out to be 0.008.

Usually IC50 stands for the concentration that gives 50% inhibition. Lower therefore signals greater potency in that assay.
